Reference: ChEMBL document CHEMBL1131385, “Does the anti-hepatitis B virus activity of (+)-5'-noraristeromycin exist in its 4'-epimer and 4'-deoxygenated derivatives?” (J Med Chem, 1998)

Columns and labels:
[1] = tested on: Hepatoblastoma cell line; test: Cytotoxic concentration against Hepatitis B virus in human hepatoblastoma cell line; format: functional
[2] = tested on: Hepatoblastoma cell line; test: (§1) Effective concentration against Hepatitis B virus in human hepatoblastoma cell line; format: functional
Outline: (§2)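 Confluent cultures of the human hepatoblastoma line 2.2.15, which chronically produces HBV, were used to measure inhibition of HBV replication. Cells got nine consecutive daily doses of agent, with the medium removed each day.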

[3] = tested on: Hepatoblastoma cell line; test: as §1; format: functional, cell-based; outline: as §2
[4] = Selectivity index was evaluated [Selectivity = (CC50 / EC50) against Hepatitis B virus in human hepatoblastoma cell line]; format: functional

| Compound | CC50 [1] [µM] | EC90 [2] [µM] | EC50 [3] [µM] | SI [4] |
| --- | --- | --- | --- | --- |
| Nc1ncnc2c1ncn2[C@H]1C[C@@H](O)[C@H](O)[C@@H]1O | 1880 | > 10 | > 10 |  |
| Nc1ncnc2c1ncn2[C@H]1C=C[C@H](O)[C@@H]1O | 325 | 1.4 | 0.145 | 232 |
| Nc1ncnc2c1ncn2[C@@H]1CC[C@@H](O)[C@H]1O | 93 | 0.978 | 0.12 | 95 |
| COC1CC(n2cnc3c(N)ncnc32)C(O)C1O (configuration not stated) | > 1000 | > 10 | > 10 |  |
| Nc1ccn([C@@H]2CS[C@H](CO)O2)c(=O)n1 [LAMIVUDINE] | 1880 | 0.209 | 0.07 | 9014 |
| Nc1ncnc2c1ncn2[C@@H]1C[C@H](O)[C@@H](O)[C@H]1O [NORARISTEROMYCIN] | 446 | 9.6 | 1.4 | 46 |
